A short description of assay [1]: SK-BR-3 cell growth inhibitors, pilot screen, 24 h, human (AID 572;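 active means viability at or below 10% of carrier control in both of two separate runs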;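 further: compound exposure lasted between 18 and 24 h rather than exactly 24 h; 100% = carrier-treated control wells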). Conditions: SK-BR-3 viability, CellTiter-Glo luminescence, at 10 µM, stronger effect = lower value.
The nature of assay [2]: HUVEC growth inhibition – cell-based, human, primary screen (AID 575;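 active means viability at or below 30% in both replicate assays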;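 further: 100% = median of untreated cell wells with 0.1% DMSO on each plate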). The note with it: HUVEC proliferation, CellTiter-Glo luminescence, 72 h; at 10 µM; stronger effect = lower value. In outline:
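System: primary human umbilical vein endothelial cells; Quantity: 1250 endothelial cells in each well; Buffer or medium: supplemented EBM, 2% fetal bovine serum; Doses: one dose, 10 µM final, 0.1% DMSO; Incubation: 72 h compound incubation; Technique: ATP-based CellTiter-Glo luminescent read; Evaluation: percent of median DMSO-control luminescence; Controls: vehicle and MePR control wells.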

Assay [3] is described as follows: growth inhibitors of H69AR lung tumor, primary screen, human, duplicate replicates (AID 580;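 active means viability at or under a set limit in both replicates, limit being median viability minus 3 SD, cut at about 48% in these data, passing the limit was not always enough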;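 further: 100% = mean luminescence of untreated wells and 0% = no signal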). The note with it: H69AR lung tumor cells viability, ATP luminescence, 72 h; at 10 µM; stronger effect = lower value.
The nature of assay [4]: reversal of MRP1-mediated doxorubicin resistance, pilot screen, H69AR cells, doxorubicin co-treatment (AID 601;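 active means viability loss from added drug above about 55%, and viability with drug at most 40%, in both replicates, limit read from the data, passing the limit was not always enough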). The note with it: CellTiter-Glo, 72 h, at 10 µM; for differential viability (reversal): stronger effect = higher value.
Assay [5] is described as follows: 384-well plate pilot, post-Golgi transport modulator project, inhibition of yeast transport mutant growth (AID 636; in the data active means inhibition above about 31%). The note with it: absorbance 615 nm, about 18 h, stronger effect = higher value.
The nature of assay [6]: growth suppression of yeast trafficking mutant, preliminary HTS, modulators of trafficking downstream of Golgi apparatus project, 1536-format plate, OD 615 nm (AID 637). Conditions: yeast transport mutant growth, absorbance 615 nm, 18 h; stronger effect = higher value.
The mark [7] stands for this setting: H69AR cells + 2 uM doxorubicin, measured here: viability with 2 uM doxorubicin, stronger effect = lower value.
Setting [8] is: H69AR cells, compound alone cytotoxicity.

The structures appear in SMILES notation. The source made the active and inactive calls. Unless noted, no stated cut-off is given here; in the data, active means inhibition above about 30%; inactive means the rest.

A word on the viability: it is a read-out of living cells in per cent, often relative to untreated cells. Broadly, the inhibition is the change of the read-out against control, counted positive when it falls.

`Cc1occc1C(=O)Nc1nnc(C2CCCCC2)s1`: the viability in assay [1] is 109% (inactive); in assay [2], 93.1% (inactive); in assay [3], 93.7% (inactive); in assay [4] (setting [7]), 79.6%; in assay [4] (setting [8]) it was 93.7%. Besides, the differential viability (reversal) in assay [4] (H69AR cells + 2 uM doxorubicin) is 14.1% (inactive). Further, the inhibition in assay [5] was -2.74% (inactive); in assay [6], 10.7% (inactive).
`CC(C)(C)C(=O)OCC1OC(n2cnc(C(N)=O)n2)C(O)C1O` (configuration not stated): the viability is 89% (inactive) in assay [1]; 99.1% (inactive) in assay [2]; 96.1% (inactive) in assay [3]; 94.5% in assay [4] (setting [7]); 96.1% in assay [4] (setting [8]). Also, the differential viability (reversal) in assay [4] (H69AR cells + 2 uM doxorubicin) was 1.56% (inactive). In addition, the figures for the inhibition in assay [5] and in assay [6] were -8.22% (inactive) and -2.36% (inactive), respectively.
In the case of `CCCc1cc(N2CCCC2)n2nc(C)c(-c3ccccc3)c2n1`, the viability in assay [1] is 64% (inactive); in assay [2], 94.7% (inactive); in assay [3], 76.6% (inactive); in assay [4] (setting [7]) it was 80.2%; in assay [4] (setting [8]), 76.6%. The differential viability (reversal) in assay [4] (H69AR cells + 2 uM doxorubicin) was -3.64% (inactive). The inhibition was -4.93% (inactive) in assay [5] and 5.27% (inactive) in assay [6].
Take `Cc1ccc(NC(=O)CC2C(=O)NC3CCCCC3N2C(=O)c2ccc(F)cc2)cc1C` (configuration not stated): the viability in assay [1] was 108% (inactive); in assay [2] it was 100% (inactive); in assay [3], 101% (inactive); in assay [4] (setting [7]), 88.5%; in assay [4] (setting [8]), 101%. In addition, in assay [4] (H69AR cells + 2 uM doxorubicin), the differential viability (reversal) is 12.5% (inactive). For the same compound, the values for the inhibition in assay [5] and in assay [6] were -2.47% (inactive) and 3.11% (inactive), respectively.
With `CN(C)C(CNC(=O)Nc1cccc(Cl)c1)c1cccnc1` (configuration not stated), the viability was 77% (inactive) in assay [1]; 96.6% (inactive) in assay [2]; 90.6% (inactive) in assay [3]; 81.7% in assay [4] (setting [7]); 90.6% in assay [4] (setting [8]). Besides, in assay [4] (H69AR cells + 2 uM doxorubicin), the differential viability (reversal) was 8.96% (inactive). Moreover, the inhibition in assay [5] is -3.42% (inactive); in assay [6] it was 2.18% (inactive).
For `CC1CC(C)CN(c2nc3c(c(=O)[nH]c(=O)n3C)n2CCCSc2nc3ccccc3s2)C1` (configuration not stated), the viability in assay [1] is 59% (inactive); in assay [2] it was 115% (inactive); in assay [3], 100% (inactive); in assay [4] (setting [7]), 106%; in assay [4] (setting [8]) it was 100%. The differential viability (reversal) in assay [4] (H69AR cells + 2 uM doxorubicin) is -5.73% (inactive). Also, the inhibition in assay [5] was -0.14% (inactive); in assay [6], 4.36% (inactive).
As for `CCC(=O)Nc1ccc(NC(=O)c2ccccn2)cn1`, the viability in assay [1] was 87% (inactive); in assay [2] it was 103% (inactive); in assay [3] it was 98.2% (inactive); in assay [4] (setting [7]) it was 84.6%; in assay [4] (setting [8]) it was 98.2%. In assay [4] (H69AR cells + 2 uM doxorubicin), the differential viability (reversal) was 13.6% (inactive). The inhibition in assay [5] is -5.47% (inactive); in assay [6], -8% (inactive).
For `COc1cccc(C=Nc2ccc3c(c2)OCCO3)c1O`, the viability in assay [1] is 115% (inactive); in assay [2], 79.2% (inactive); in assay [3] it was 83% (inactive); in assay [4] (setting [7]) it was 95%; in assay [4] (setting [8]) it was 83%. Moreover, the differential viability (reversal) in assay [4] (H69AR cells + 2 uM doxorubicin) is -12% (inactive). The inhibition in assay [5] was 1.95% (inactive); in assay [6], -0.33% (inactive).
In the case of `COCCn1c(C)cc(C(=O)COC(=O)c2ccc(N3CCCC3=O)cc2)c1C`, the viability was 95% (inactive) in assay [1]; 88.4% (inactive) in assay [2]; 92.3% (inactive) in assay [3]; 83.4% in assay [4] (setting [7]); 92.3% in assay [4] (setting [8]). Further, in assay [4] (H69AR cells + 2 uM doxorubicin), the differential viability (reversal) is 8.88% (inactive). In addition, the values for the inhibition in assay [5] and in assay [6] were -4.8% (inactive) and 2.18% (inactive), respectively.
Turning to `CCn1c(SCC(=O)N2CCN(c3ccc(Cl)cc3)CC2)nc2ccccc2c1=O`, the viability was 96% (inactive) in assay [1]; 77.2% (inactive) in assay [2]; 78.6% (inactive) in assay [3]; 91.5% in assay [4] (setting [7]); 78.6% in assay [4] (setting [8]). Moreover, the differential viability (reversal) in assay [4] (H69AR cells + 2 uM doxorubicin) is -12.9% (inactive). Besides, the values for the inhibition in assay [5] and in assay [6] were 5.89% (inactive) and 25.5% (inactive), respectively.
Regarding `Cc1ccc2c(c1)C(O)(CC(=O)c1ccc3c(c1)OCO3)C(=O)N2` (configuration not stated), the viability in assay [1] is 78% (inactive); in assay [2], 92.3% (inactive); in assay [3], 94.3% (inactive); in assay [4] (setting [7]), 86.2%; in assay [4] (setting [8]) it was 94.3%. In assay [4] (H69AR cells + 2 uM doxorubicin), the differential viability (reversal) was 8.13% (inactive). The values for the inhibition in assay [5] and in assay [6] were -4.11% (inactive) and -7.58% (inactive), respectively.
As for `COc1ccc2c(c1)C1(Nc3ccccc3-c3nc4ccccc4n31)C(=O)N2` (configuration not stated), the viability in assay [1] was 88% (inactive); in assay [2], 57.2% (inactive); in assay [3], 82.3% (inactive); in assay [4] (setting [7]), 85.9%; in assay [4] (setting [8]) it was 82.3%. Also, the differential viability (reversal) in assay [4] (H69AR cells + 2 uM doxorubicin) was -3.61% (inactive). In addition, the results for the inhibition in assay [5] and in assay [6] were -8.49% (inactive) and 4.19% (inactive), respectively.
For the compound `CCOC(=O)Cc1cc(=O)n2[nH]c(C)c(-c3ccc(OC)cc3)c2n1`, the viability in assay [1] is 103% (inactive); in assay [2] it was 56.1% (inactive); in assay [3], 92.6% (inactive); in assay [4] (setting [7]), 83.1%; in assay [4] (setting [8]), 92.6%. Also, in assay [4] (H69AR cells + 2 uM doxorubicin), the differential viability (reversal) was 9.51% (inactive). Moreover, the inhibition was -4.34% (inactive) in assay [5] and -1% (inactive) in assay [6].
As for `Cc1cc(-c2ccccc2)nnc1NCCN1CCOCC1`, the viability in assay [1] is 98% (inactive); in assay [2] it was 85.7% (inactive); in assay [3], 89.7% (inactive); in assay [4] (setting [7]), 92.1%; in assay [4] (setting [8]) it was 89.7%. In addition, in assay [4] (H69AR cells + 2 uM doxorubicin), the differential viability (reversal) is -2.49% (inactive). Moreover, the figures for the inhibition in assay [5] and in assay [6] were 1.69% (inactive) and -3.17% (inactive), respectively.
`COCCn1c(-c2ccco2)nc2nc3ccccc3nc21`: the viability in assay [1] was 99.5% (inactive); in assay [2], 99.1% (inactive); in assay [3], 77.3% (inactive); in assay [4] (setting [7]) it was 79.6%; in assay [4] (setting [8]) it was 77.3%. In addition, the differential viability (reversal) in assay [4] (H69AR cells + 2 uM doxorubicin) was -2.21% (inactive). Moreover, the inhibition is -8.27% (inactive) in assay [5] and 3.28% (inactive) in assay [6].
As to `CC1CCCN(S(=O)(=O)c2ccc(C(=O)Nc3nnc(-c4ccccc4Cl)o3)cc2)C1` (configuration not stated), the viability was 87% (inactive) in assay [1]; 11.1% (active) in assay [2]; 18.9% (active) in assay [3]; 37.9% in assay [4] (setting [7]); 18.9% in assay [4] (setting [8]). Also, the differential viability (reversal) in assay [4] (H69AR cells + 2 uM doxorubicin) was -19% (inactive). Besides, the inhibition was 11.6% (inactive) in assay [5] and 6.56% (inactive) in assay [6].
Consider `CCOc1ccc(NC(=O)C2CC(=O)N(CC)C(=Nc3ccc4c(c3)OCO4)S2)cc1` (configuration not stated), for which the viability in assay [1] is 87% (inactive); in assay [2], 109% (inactive); in assay [3] it was 84% (inactive); in assay [4] (setting [7]), 84.7%; in assay [4] (setting [8]), 84%. For the same compound, in assay [4] (H69AR cells + 2 uM doxorubicin), the differential viability (reversal) was -0.76% (inactive). The inhibition in assay [5] was -2.84% (inactive); in assay [6], -5.64% (inactive).
Take `CC1(C)Cc2c(sc3c2C2=NCCN2C=N3)CS1`: the viability is 87% (inactive) in assay [1]; 108% (inactive) in assay [2]; 105% (inactive) in assay [3]; 99.4% in assay [4] (setting [7]); 105% in assay [4] (setting [8]). In addition, the differential viability (reversal) in assay [4] (H69AR cells + 2 uM doxorubicin) is 5.41% (inactive). For the same compound, the inhibition in assay [5] is 2.05% (inactive); in assay [6], 2.73% (inactive).
Take `O=c1c2[nH]c3ccc(Cl)cc3c2ncn1Cc1ccccn1`: the viability is 94% (inactive) in assay [1]; 107% (inactive) in assay [2]; 101% (inactive) in assay [3]; 87.9% in assay [4] (setting [7]); 101% in assay [4] (setting [8]). Further, the differential viability (reversal) in assay [4] (H69AR cells + 2 uM doxorubicin) was 13.4% (inactive). Further, the figures for the inhibition in assay [5] and in assay [6] were -3.33% (inactive) and -3.27% (inactive), respectively.
